# Screening results deposited in PubChem by The Scripps Research Institute Molecular Screening Center.
# The list is not random: actives were taken first. Their share in the collection is about 2.3%.
# OXTR potentiate – human OXTR potentiation | activation, % at 3 µM | CHO-OTR cells, Fluo-8 calcium fluorescence, potentiator mode; 0% = oxytocin EC15, 100% = EC100 | 320,000 tested, 0.061% active;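 active = activation above that plate's cutoff, the mean activation of tested compounds plus 3 SD, cut at about 6.6% in these data, passing the limit was not always enough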;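 note: 100% uses oxytocin at 75 nM as the full agonist control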
# Target sequence (P30559 whole entry, looked up): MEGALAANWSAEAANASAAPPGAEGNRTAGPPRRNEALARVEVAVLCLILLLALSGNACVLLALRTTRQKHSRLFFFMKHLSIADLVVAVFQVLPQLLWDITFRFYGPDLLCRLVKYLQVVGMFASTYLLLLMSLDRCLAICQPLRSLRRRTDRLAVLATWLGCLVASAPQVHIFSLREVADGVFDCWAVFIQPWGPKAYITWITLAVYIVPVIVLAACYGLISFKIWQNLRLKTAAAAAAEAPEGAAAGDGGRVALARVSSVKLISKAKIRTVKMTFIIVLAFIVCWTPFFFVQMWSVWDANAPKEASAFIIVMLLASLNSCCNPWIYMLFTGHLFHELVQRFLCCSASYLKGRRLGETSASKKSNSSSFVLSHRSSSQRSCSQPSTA
#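 test system = CHO-OTR cells, human receptor | compound = single-point 3.0 µM | schedule = 6 min compound pre-incubation at room temperature, 100 s kinetic read | signal = Fluo-8 no-wash calcium dye fluorescence, excitation 470-495 nm, emission 515-575 nm | repeats = single well per compound, singlicate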
# V1R ag counter – counter-screen for oxytocin receptor agonists: human V1a receptor agonists | P37288 | 320,000 tested, 0.25% active | CHO-V1R cells, Fluo-8 calcium fluorescence, agonist mode; 0% DMSO, 100% 3 nM vasopressin | activation, % at 3 µM | AID 2797;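 active = activation above the mean activation of all tested compounds plus 3 SD, per screening run, cut at about 20% in these data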;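 note: signal is peak over basal fluorescence ratio across a 100 second FLIPR read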
# OXTR agonist – agonists of human oxytocin receptor; P30559; CHO-OTR cells, Fluo-8 calcium fluorescence; normalized: DMSO 0%, oxytocin 100%; activation, % at 3 µM; 320,000 tested, 0.32% active; AID 2435;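 active = activation above the mean of all tested compounds plus 3 SD, cutoff set per screening run, cut at about 20% in these data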;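 note: peak over basal fluorescence ratio from a 100 s FLIPR kinetic read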
# TAAR1 ag – human TAAR1 agonism. CHO RD-HGA16 TAAR1, Fluo-8 calcium fluorescence; vehicle wells 0%, saturating PEA agonist 100%. AID 624467. activation, % at 3 µM. 360,000 tested, 0.99% active;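 active = activation above the mean activation of all test compounds in the run plus 3 SD, cut at about 38% in these data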
#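 Test system: RD-HGA16 (CHO) cells co-expressing Gα16 and hTAAR1 | Doses: Single dose, 3 µM | Schedule: 17-24 h seeding, 75 min 37 °C dye, 30 min RT | Evaluation: % activation from peak over basal fluorescence ratio, DMSO-to-PEA scaled | Technique: Kinetic Fluo-8 calcium fluorescence | Benchmarks: Low control DMSO, high control PEA (EC100)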
# TAAR1 antag – human TAAR1 antagonism; CHO RD-HGA16 TAAR1, Fluo-8 calcium fluorescence, antagonist; 360,000 tested, 1.5% active; Q96RJ0; inhibition, % at 3 µM;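 active = inhibition above a per-plate cutoff, the mean inhibition of test compounds on that plate plus 3 SD, cut at about 49% in these data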;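 note: 0% = DMSO plus EC80 beta-PEA response and 100% = DMSO alone without agonist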
#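 Material: RD-HGA16 CHO cells with stable hTAAR1 and Gα16; Dosing: single nominal final test compound concentration of 3 µM; Schedule: seeding 17-24 h prior, 75-min 37 °C, 30-min RT dye loading; Detection: kinetic Fluo-8 calcium fluorescence measurement; Measure: % inhibition from peak post-agonist over basal fluorescence ratio; Benchmarks: vehicle and agonist controls.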
# nonsel antag count – nonselective antagonism, TAAR1 counter-screen; 2,400 tested, 77% active; shares compounds with TAAR1 antag; counterscreen cell line, calcium fluorescence, antagonist mode; inhibition, % at 3 µM; in the data active = inhibition above about 22%;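 note: CHO-Ga16 host cells stimulated with ATP at an EC80 level; 0% = agonist EC80 plus vehicle and 100% = vehicle without agonist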
# TAAR1 antag conf – human TAAR1 antagonism, confirmed; inhibition, % at 3 µM; shares compounds with TAAR1 antag; TAAR1-expressing cells, fluorescence antagonist read-out; 2,400 tested, 40% active; in the data active = inhibition above about 49%;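 note: CHO-Ga16 host cells challenged with agonist PEA near its EC80; 0% = agonist at EC80 plus vehicle and 100% = vehicle with no agonist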
# Ga16 ag counter – counter-screen for TAAR1 antagonists: nonselective Ga16 agonists | activation, % at 3 µM | 2,400 tested, 18% active | AID 651953 | Ga16-expressing cells, calcium fluorescence, agonist counterscreen | shares compounds with TAAR1 antag; in the data active = activation above about 12%;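 note: 0% = vehicle wells and 100% = saturating stimulus response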
# TAAR1 ag counter – activates human TAAR1 in antagonist counter-screen | shares compounds with TAAR1 antag | activation, % at 3 µM | 2,400 tested, 2% active | hTAAR1 cell line, fluorescence activation, agonist mode | AID 651955; in the data active = activation above about 37%;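 note: CHO cells stably expressing TAAR1 with calcium dye readout; 0% = DMSO vehicle and 100% = full agonist response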
# Starred values were filed as active, the others as inactive; . = not tested or not shown.
SMILES,OXTR potentiate,V1R ag counter,OXTR agonist,TAAR1 ag,TAAR1 antag,nonsel antag count,TAAR1 antag conf,Ga16 ag counter,TAAR1 ag counter
O=C(NCc1ccccc1)C(c1ccccc1)N(C(=O)c1csnn1)c1ccccc1 (stereo unspecified),-17,0,-1,11,62*,27*,49*,7,5
O=C(NCc1ccccc1)[C@@H]1CCCN1C(=O)[C@H]1CCCN1C(=O)c1cccc2ccccc12,.,.,.,-1,-1,.,.,.,.
Cc1cccc(N(Cc2ccccc2)C(=O)c2ccc(CS(C)(=O)=O)cc2)c1,-10,5,0,3,-8,.,.,.,.
N#C/C(=C/c1ccc(N2CCOCC2)o1)C(=O)NC1CCCCC1,-8,8,12,23,16,.,.,.,.
COc1ccc(C2CC(c3ccccc3)=NN2C(=O)COC(=O)c2cc(S(=O)(=O)N3CCOCC3)ccc2F)cc1 (stereo unspecified),-4,3,2,1,10,.,.,.,.
CCS(=O)(=O)c1ccc(O)c(NC(=O)CC2(CC(=O)O)CCCC2)c1,2,0,0,1,-16,.,.,.,.
COc1ccccc1N1CCN(C2CCCN(C(=O)c3ccccn3)C2)CC1 (stereo unspecified),-8,-1,0,2,-14,.,.,.,.
COc1ccc(OC)c(CCNC(=O)c2ccc(CS(=O)Cc3cccc(Cl)c3)o2)c1 (stereo unspecified),-8,6,3,1,1,.,.,.,.
Cc1cccc(NC(=O)c2nc[nH]c2C(=O)NCCCCCNC(=O)OC(C)(C)C)c1,-3,0,-1,15,56*,19,38,5,12
O=C(CCc1nc2ccccc2c(=O)[nH]1)N1CCN(S(=O)(=O)c2ccc(Cl)c(C(F)(F)F)c2)CC1,-1,-1,-1,17,62*,39*,50*,16*,14
Cc1ccc(-n2c(C)cc(/C=N/NC(N)=S)c2C)cc1,-6,0,-2,2,90*,16,91*,8,18
Cn1c(=O)cc(Nc2ccccc2)[nH]c1=O,-6,0,0,18,-8,.,.,.,.
COc1cc(C#Cc2c(-c3cncn3C)n(C)c3ccc(-c4cnc(OC)nc4)cc23)cc(OC)c1,-5,-1,1,8,73*,35*,52*,5,0
Cc1cccc(N2CCN(C(=O)C3CCN(S(=O)(=O)c4cccc5cccnc45)CC3)CC2C)c1 (stereo unspecified),-8,4,1,15,75*,28*,54*,11,9
CC(=O)Nc1ccc(NC(=O)Nc2ccc3c(c2)N(C)C(=O)CS3)cc1,-1,1,0,2,11,.,.,.,.
COc1ccc(/C=N/NC(=O)c2cccc(NC(=O)c3ccccc3Cl)c2)c(OC)c1,1,0,-1,6,60*,24*,45,5,2
Cn1c(=O)c(C(=O)NNC(=O)c2ccccc2Br)c(O)c2ccccc21,-5,2,0,12,-25,.,.,.,.
O=C(NCCc1cn[nH]c1)c1ccc2oc(CCc3ccccc3)nc2c1,.,.,.,6,-3,.,.,.,.
CCN(CC)S(=O)(=O)c1ccc(NC(=O)c2cc(-c3ccccc3)nc3ccccc23)cc1,-10,0,0,3,54*,27*,35,8,-2
O=C1N=c2ccccc2=C1c1sc(=S)n(-c2ccc(O)cc2)c1O,-15,0,-1,0,-11,.,.,.,.
CCCCNc1nc(N(C)c2ccccc2)nc(-n2ccnc2)n1,-1,-1,-2,17,50*,3,-5,0,0
O=C(Nc1cccc(-c2csc(Nc3ccc(Cl)cc3)n2)c1)c1ccccc1,-20,1,-1,4,41,.,.,.,.
Cc1cccc(C(C#N)c2nc3ccccc3nc2C(F)(F)F)c1 (stereo unspecified),-21,-1,-2,-1,80*,5,83*,0,6
CCOC(=O)c1c(NC(=O)COc2ccccc2C#N)sc2c1CC(C)(C)NC2(C)C,-12,2,5,22,74*,28*,46,14*,16
C=CC[C@@H](CC(=O)N(CCO)Cc1ccccc1)C(=O)N[C@H](COC(=O)[C@@H](CC=C)Cc1ccc(F)cc1)c1ccccc1,-9,2,2,14,61*,17,25,14*,12
SMILES,OXTR potentiate,V1R ag counter,OXTR agonist,TAAR1 ag,TAAR1 antag,nonsel antag count,TAAR1 antag conf,Ga16 ag counter,TAAR1 ag counter
Cc1ccc(CSc2ccc3nnc(-c4ccccn4)n3n2)cc1,-2,1,-1,2,61*,25*,35,6,6
c1ccc(CCNc2nc(-c3ccncc3)nc3ccccc23)cc1,-9,-1,-3,2,67*,27*,41,8,4
O=c1[nH]c2ccccc2cc1CN(Cc1ccco1)S(=O)(=O)c1ccc(F)cc1,-11,2,0,10,54*,23*,44,10,18
O=C(Nc1cccc(Cl)c1N1CCOCC1)c1ccco1,-7,0,0,0,-1,.,.,.,.
COc1ccc(Oc2cccc(Cl)c2CNC(=O)CCC(=O)O)cc1,2,1,0,4,-7,.,.,.,.
CN(Cc1ccccc1)C(=O)c1cccc(NC(=O)Cc2cccc([N+](=O)[O-])c2)c1,-9,6,10,16,65*,26*,42,10,6
